Reference: ChEMBL document CHEMBL1150815, “Blepharocalyxins C--E, three new dimeric diarylheptanoids, and related compounds from the seeds of Alpinia blepharocalyx” (2001)
pEC50: −log10 of the molar value.

How the values were obtained:
[1] = test system: HT-1080; experiment: Antiproliferative activity against human HT1080 cells by MTT assay; assay type: functional; details: read-out: ED50 (the source's name)
In short: (§1)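 Cells grown in medium with 10% fetal calf serum, 0.1% sodium bicarbonate and 2 mM glutamine. Viability with and without agents measured by MTT assay. 5-Fluorouracil served as positive control. Activity expressed as ED50 in µM.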

[2] = Antiproliferative activity against mouse Colon 26-L5 cells by MTT assay; assay type: functional; details: read-out: ED50 (the source's name); in short: as §1

| SMILES | pEC50 [1] | pEC50 [2] |
| --- | --- | --- |
| Oc1ccc(CC[C@H]2CC=C[C@@H](c3ccc(O)cc3)O2)cc1 | 4.10 | < 4.00 |
| Oc1ccc(CC[C@H]2CC=C[C@H](c3ccc(O)cc3)O2)cc1 | 4.34 | 4.15 |
| Oc1ccc(CC[C@H]2C[C@H](O)[C@H](O)[C@@H](c3ccc(O)cc3)O2)cc1 | < 4.00 | 4.35 |
| Oc1ccc(CC[C@H]2CC(O)C(O)[C@@H](c3ccc(O)cc3)O2)cc1 (mixture of isomers) | 4.08 | 4.31 |
| Oc1ccc(/C=C/[C@H](C[C@@H](O)CCc2ccc(O)cc2)[C@@H]2[C@@H](c3ccc(O)cc3)O[C@@H](CCc3ccc(O)cc3)C[C@@H]2O)cc1 [BLEPHAROCALYXIN C] | 4.27 | 4.53 |
| Oc1ccc(/C=C/[C@@H]2C[C@H](CCc3ccc(O)cc3)O[C@@H]3C[C@H](CCc4ccc(O)cc4)O[C@H](c4ccc(O)cc4)[C@@H]23)cc1 [BLEPHAROCALYXIN D] | 4.59 | 5.44 |
| COc1cc(O)c([C@@H]2C[C@H](CCc3ccc(O)cc3)O[C@H](c3ccc(O)cc3)[C@H]2[C@H](/C=C/C[C@@H](O)CCc2ccc(O)cc2)c2ccc(O)cc2)c(O)c1C(=O)/C=C/c1ccc(O)cc1 [BLEPHAROCALYXIN E] | 5.04 | 4.49 |
| O=c1[nH]cc(F)c(=O)[nH]1 [FLUOROURACIL] | 5.10 | 6.28 |
